Experimental data taken from ChEMBL document CHEMBL3992547, “Antimicrobial activity of rhodanine-3-acetic acid derivatives” (Bioorg Med Chem, 2017).
Converted amounts (≈) assume the structure as drawn. The source made the active and inactive calls. The rule behind the calls is not given here.

Key:
[1] = tested on: Mycobacterium tuberculosis; test: Antimycobacterial activity against Mycobacterium tuberculosis H37Rv 331/88 measured after 14 days by micromethod; type: functional; details: H37Rv 331/88, 336 h
[2] = tested on: Mycobacterium tuberculosis; test: Antimycobacterial activity against Mycobacterium tuberculosis H37Rv 331/88 measured after 21 days by micromethod; type: functional; details: H37Rv 331/88, 504 h
Mycobacterium avium [3] = test: Antimycobacterial activity against Mycobacterium avium 330/88 measured after 14 days by micromethod; type: functional; details: 330/88, 336 h
Mycobacterium avium [4] = test: Antimycobacterial activity against Mycobacterium avium 330/88 measured after 21 days by micromethod; type: functional; details: 330/88, 504 h
Mycobacterium kansasii [5] = test: Antimycobacterial activity against Mycobacterium kansasii isolate 235/80 after 7 days by micromethod; type: functional; details: isolate 235/80, 168 h
Mycobacterium kansasii [6] = test: Antimycobacterial activity against Mycobacterium kansasii isolate 235/80 after 14 days by micromethod; type: functional; details: isolate 235/80, 336 h
Mycobacterium kansasii [7] = test: Antimycobacterial activity against Mycobacterium kansasii isolate 235/80 after 21 days by micromethod; type: functional; details: isolate 235/80, 504 h
Mycobacterium kansasii [8] = test: Antimycobacterial activity against Mycobacterium kansasii isolate 6509/96 after 7 days by micromethod; type: functional; details: isolate 6509/96, 168 h
Mycobacterium kansasii [9] = test: Antimycobacterial activity against Mycobacterium kansasii isolate 6509/96 after 14 days by micromethod; type: functional; details: isolate 6509/96, 336 h
Mycobacterium kansasii [10] = test: Antimycobacterial activity against Mycobacterium kansasii isolate 6509/96 after 21 days by micromethod; type: functional; details: isolate 6509/96, 504 h
[11] = Solubility of the compound in Sula's semisynthetic medium up to 1 mM; type: physicochemical
Staphylococcus aureus [12] = test: Antibacterial activity against Staphylococcus aureus CCM 4516/08 incubated for 24 hrs under dark condition by microdilution broth assay; type: functional; details: CCM 4516/08, 24 h
Summary of the method: (§1)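 Broth microdilution per M07-A07, modified, in Mueller-Hinton broth adjusted to pH 7.4 (±0.2). Inoculum is prepared in sterile water to McFarland 0.5 (1.5 × 10⁸ CFU/mL). Plates are incubated in the dark at 35 °C in humid air. MIC is read after 24 and 48 h as at least 95% growth reduction versus control (IC₉₅).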

Staphylococcus aureus [13] = test: Antibacterial activity against Staphylococcus aureus CCM 4516/08 incubated for 48 hrs under dark condition by microdilution broth assay; type: functional; details: CCM 4516/08, 48 h; summary of the method: as §1
Staphylococcus aureus [14] = test: Antibacterial activity against methicillin-resistant Staphylococcus aureus H 5996/08 incubated for 24 hrs under dark condition by microdilution broth assay; type: functional; details: H 5996/08, 24 h
Summary of the method: (§2)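 Microdilution broth method modified per M07-A07, in Mueller-Hinton broth adjusted to pH 7.4 (±0.2). Inoculum made in sterile water to 0.5 McFarland (1.5 × 10⁸ CFU/mL). Plates incubated in the dark at 35 °C in a humid atmosphere, with reads at 24 and 48 h. MIC taken as at least 95% growth reduction (IC₉₅) versus control.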

Staphylococcus aureus [15] = test: Antibacterial activity against methicillin-resistant Staphylococcus aureus H 5996/08 incubated for 48 hrs under dark condition by microdilution broth assay; type: functional; details: H 5996/08, 48 h; summary of the method: as §2
[16] = tested on: Staphylococcus epidermidis; test: Antibacterial activity against Staphylococcus epidermidis H 6966/08 incubated for 24 hrs under dark condition by microdilution broth assay; type: functional; details: H 6966/08, 24 h; summary of the method: as §1
[17] = tested on: Staphylococcus epidermidis; test: Antibacterial activity against Staphylococcus epidermidis H 6966/08 incubated for 48 hrs under dark condition by microdilution broth assay; type: functional; details: H 6966/08, 48 h; summary of the method: as §1
Escherichia coli [18] = test: Antibacterial activity against Escherichia coli CCM 4517 incubated for 24 hrs under dark condition by microdilution broth assay; type: functional; details: CCM 4517, 24 h; summary of the method: as §1
Escherichia coli [19] = test: Antibacterial activity against Escherichia coli CCM 4517 incubated for 48 hrs under dark condition by microdilution broth assay; type: functional; details: CCM 4517, 48 h; summary of the method: as §1
Klebsiella pneumoniae [20] = test: Antibacterial activity against Klebsiella pneumoniae D 11750/08 up to 500 uM incubated for 24 to 48 hrs under dark condition by microdilution broth assay; type: functional; summary of the method: as §1
Klebsiella pneumoniae [21] = test: Antibacterial activity against ESBL positive Klebsiella pneumoniae J 14368/08 up to 500 uM incubated for 24 to 48 hrs under dark condition by microdilution broth assay; type: functional; summary of the method: as §1
Pseudomonas aeruginosa = test: Antibacterial activity against Pseudomonas aeruginosa CCM 1961 up to 500 uM incubated for 24 to 48 hrs under dark condition by microdilution broth assay; type: functional; summary of the method: as §1
Pichia kudriavzevii = test: Antifungal activity against Candida krusei E28 after 24 to 48 hrs hrs by microdilution broth assay; type: functional
Summary of the method: (§3)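 Broth microdilution per CLSI M27-A3 and M38-A2 in RPMI 1640 with glutamine, buffered to pH 7.0 with MOPS. Compounds are diluted in DMSO. Final inoculum is 5 × 10³ CFU/mL for yeasts and 0.5–5 × 10⁴ CFU/mL for moulds. Plates are incubated in the dark at 35 °C in humid air and read visually and/or at 540 nm after 24 and 48 h. MIC is ≥80% growth reduction (IC₈₀) for yeasts and ≥50% (IC₅₀) for filamentous fungi.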

Lichtheimia corymbifera = test: Antifungal activity against Absidia corymbifera 272 after 24 to 48 hrs hrs by microdilution broth assay; type: functional; summary of the method: as §3
Enterococcus [22] = test: Antibacterial activity against Enterococcus sp. J 14365/08 incubated for 24 hrs under dark condition by microdilution broth assay; details: J 14365/08, 24 h
Enterococcus [23] = test: Antibacterial activity against Enterococcus sp. J 14365/08 incubated for 48 hrs under dark condition by microdilution broth assay; details: J 14365/08, 48 h

| SMILES | MIC [1] [µM] | MIC [2] [µM] | MIC (Mycobacterium avium [3]) [µM] | MIC (Mycobacterium avium [4]) [µM] | MIC (Mycobacterium kansasii [5]) [µM] | MIC (Mycobacterium kansasii [6]) [µM] | MIC (Mycobacterium kansasii [7]) [µM] | MIC (Mycobacterium kansasii [8]) [µM] | MIC (Mycobacterium kansasii [9]) [µM] | MIC (Mycobacterium kansasii [10]) [µM] | solubility [11] | Activity (Klebsiella pneumoniae [20]) | Activity (Klebsiella pneumoniae [21]) | Activity (Pseudomonas aeruginosa) | Activity (Pichia kudriavzevii) | Activity (Lichtheimia corymbifera) | other results |
| --- | --- | --- | --- | --- | --- | --- | --- | --- | --- | --- | --- | --- | --- | --- | --- | --- | --- |
| O=C(O)CN1C(=O)/C(=C/c2cc(Br)ccc2O)SC1=S | 32 (≈ 12 µg/mL) | 62.5 (≈ 23.4 µg/mL) | 62.5 (≈ 23.4 µg/mL) | 62.5 (≈ 23.4 µg/mL) | 62.5 (≈ 23.4 µg/mL) | 62.5 (≈ 23.4 µg/mL) | 62.5 (≈ 23.4 µg/mL) | 62.5 (≈ 23.4 µg/mL) | 125 (≈ 46.8 µg/mL) | 250 (≈ 93.6 µg/mL) | Soluble | inactive | inactive | inactive | inactive | inactive | MIC95 (Staphylococcus aureus [12]): 250 µM (≈ 93.6 µg/mL); MIC95 (Staphylococcus aureus [13]): 250 µM (≈ 93.6 µg/mL); MIC95 (Staphylococcus aureus [14]): 125 µM (≈ 46.8 µg/mL); MIC95 (Staphylococcus aureus [15]): 125 µM (≈ 46.8 µg/mL); MIC95 [16]: 62.5 µM (≈ 23.4 µg/mL); MIC95 [17]: 62.5 µM (≈ 23.4 µg/mL); MIC95 (Escherichia coli [18]): 500 µM (≈ 187 µg/mL); MIC95 (Escherichia coli [19]): 500 µM (≈ 187 µg/mL); MIC95 (Enterococcus [22]): 500 µM (≈ 187 µg/mL); MIC95 (Enterococcus [23]): 500 µM (≈ 187 µg/mL) |
| O=C(CN1C(=O)CSC1=S)Nc1ccc(C(F)(F)F)cc1 | 500 (≈ 167 µg/mL) | 1000 (≈ 334 µg/mL) | > 1000 | > 1000 | 1000 (≈ 334 µg/mL) | 1000 (≈ 334 µg/mL) | 1000 (≈ 334 µg/mL) | 1000 (≈ 334 µg/mL) | 1000 (≈ 334 µg/mL) | 1000 (≈ 334 µg/mL) | Soluble | inactive | inactive | inactive | inactive | inactive |  |
| COc1ccc(NC(=O)CN2C(=O)CSC2=S)cc1 | 500 (≈ 148 µg/mL) | 1000 (≈ 296 µg/mL) | 1000 (≈ 296 µg/mL) | > 1000 | 500 (≈ 148 µg/mL) | 500 (≈ 148 µg/mL) | 1000 (≈ 296 µg/mL) | 500 (≈ 148 µg/mL) | 500 (≈ 148 µg/mL) | 1000 (≈ 296 µg/mL) | Soluble | inactive | inactive | inactive | inactive | inactive |  |
| O=C(O)CN1C(=O)/C(=C/c2cc(Cl)ccc2O)SC1=S | 32 (≈ 10.6 µg/mL) | 62.5 (≈ 20.6 µg/mL) | 62.5 (≈ 20.6 µg/mL) | 62.5 (≈ 20.6 µg/mL) | 32 (≈ 10.6 µg/mL) | 62.5 (≈ 20.6 µg/mL) | 62.5 (≈ 20.6 µg/mL) | 32 (≈ 10.6 µg/mL) | 62.5 (≈ 20.6 µg/mL) | 125 (≈ 41.2 µg/mL) | Soluble | inactive | inactive | inactive | inactive | inactive | MIC95 (Staphylococcus aureus [12]): 250 µM (≈ 82.4 µg/mL); MIC95 (Staphylococcus aureus [13]): 250 µM (≈ 82.4 µg/mL); MIC95 (Staphylococcus aureus [14]): 125 µM (≈ 41.2 µg/mL); MIC95 (Staphylococcus aureus [15]): 125 µM (≈ 41.2 µg/mL); MIC95 [16]: 62.5 µM (≈ 20.6 µg/mL); MIC95 [17]: 62.5 µM (≈ 20.6 µg/mL); MIC95 (Escherichia coli [18]): 500 µM (≈ 165 µg/mL); MIC95 (Escherichia coli [19]): > 500 µM; MIC95 (Enterococcus [22]): 125 µM (≈ 41.2 µg/mL); MIC95 (Enterococcus [23]): 500 µM (≈ 165 µg/mL) |
| Cc1ccc(NC(=O)CN2C(=O)CSC2=S)cc1 | 500 (≈ 140 µg/mL) | 500 (≈ 140 µg/mL) | 1000 (≈ 280 µg/mL) | > 1000 | 250 (≈ 70.1 µg/mL) | 500 (≈ 140 µg/mL) | 500 (≈ 140 µg/mL) | 500 (≈ 140 µg/mL) | 500 (≈ 140 µg/mL) | 500 (≈ 140 µg/mL) | Soluble | inactive | inactive | inactive | inactive | inactive |  |
| O=C(O)CN1C(=O)CSC1=S [RHODANINE-3-ACETIC ACID] | 1000 (≈ 191 µg/mL) | 1000 (≈ 191 µg/mL) | 1000 (≈ 191 µg/mL) | 1000 (≈ 191 µg/mL) | 1000 (≈ 191 µg/mL) | 1000 (≈ 191 µg/mL) | 1000 (≈ 191 µg/mL) | 1000 (≈ 191 µg/mL) | 1000 (≈ 191 µg/mL) | 1000 (≈ 191 µg/mL) |  |  |  |  |  |  |  |
| Cc1ccc(OC(=O)CN2C(=O)CSC2=S)cc1 | 1000 (≈ 281 µg/mL) | 1000 (≈ 281 µg/mL) | 1000 (≈ 281 µg/mL) | 1000 (≈ 281 µg/mL) | 1000 (≈ 281 µg/mL) | 1000 (≈ 281 µg/mL) | 1000 (≈ 281 µg/mL) | 1000 (≈ 281 µg/mL) | 1000 (≈ 281 µg/mL) | 1000 (≈ 281 µg/mL) | Soluble | inactive | inactive | inactive | inactive | inactive |  |
| O=C(CN1C(=O)/C(=C/c2ccccc2O)SC1=S)Nc1ccc(Cl)cc1 | 8 (≈ 3.24 µg/mL) | 16 (≈ 6.48 µg/mL) | 62.5 (≈ 25.3 µg/mL) | 125 (≈ 50.6 µg/mL) | 32 (≈ 13 µg/mL) | 62.5 (≈ 25.3 µg/mL) | 125 (≈ 50.6 µg/mL) | 62.5 (≈ 25.3 µg/mL) | 125 (≈ 50.6 µg/mL) | 125 (≈ 50.6 µg/mL) | Soluble | inactive | inactive | inactive | inactive | inactive |  |
| NNC(=O)c1ccncc1 [ISONIAZID] | 0.5 (≈ 0.0686 µg/mL) | 1 (≈ 0.137 µg/mL) | > 250 | > 250 | > 250 | > 250 | > 250 | 4 (≈ 0.549 µg/mL) | 8 (≈ 1.1 µg/mL) | 16 (≈ 2.19 µg/mL) |  |  |  |  |  |  |  |
